{"source": "ChEMBL document CHEMBL4043069", "about": "“Streptenols F-I Isolated from the Marine-Derived Streptomyces misionensis BAT-10-03-023” (2017)", "assay_type_in_all_cases": "functional", "key": {"HT-29": {"system": "HT-29", "experiment": "Cytotoxicity against human HT-29 cells assessed as inhibition of cell growth", "procedure,_shortened": "(§1)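 Human tumour lines were used: A-549 lung carcinoma, MDA-MB-231 breast adenocarcinoma, HT-29 colorectal carcinoma and PSN1 pancreatic adenocarcinoma. The compounds were tested across doses. GI50, the concentration giving 50% growth inhibition, was derived from dose-response data by a literature procedure. Survival was estimated with the National Cancer Institute algorithm, and three dose-response parameters were calculated.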"}, "A549": {"system": "A549", "experiment": "Cytotoxicity against human A549 cells assessed as inhibition of cell growth", "procedure,_shortened": "as §1"}, "MDA-MB-231": {"system": "MDA-MB-231", "experiment": "Cytotoxicity against human MDA-MB-231 cells assessed as inhibition of cell growth", "procedure,_shortened": "as §1"}, "PSN1": {"system": "PSN1", "experiment": "Cytotoxicity against human PSN1 cells assessed as inhibition of cell growth", "procedure,_shortened": "as §1"}}}
{"compound": "C/C=C/CCC(=O)C[C@@H](O)CCO[C@]1(CC/C=C/C)C[C@@H](O)CCO1", "values": [{"measurement": "GI50", "setting": "HT-29", "result": 28, "unit": "µM"}, {"measurement": "GI50", "setting": "A549", "result": 28, "unit": "µM"}, {"measurement": "GI50", "setting": "MDA-MB-231", "result": 28, "unit": "µM"}, {"measurement": "GI50", "setting": "PSN1", "result": 28, "unit": "µM"}]}
{"compound": "C/C=C/C=C/C(=O)C[C@H](CCO)OC", "values": [{"measurement": "GI50", "setting": "HT-29", "result": 49, "unit": "µM"}, {"measurement": "GI50", "setting": "A549", "result": 50, "unit": "µM"}, {"measurement": "GI50", "setting": "MDA-MB-231", "result": 30, "unit": "µM"}, {"measurement": "GI50", "setting": "PSN1", "result": 50, "unit": "µM"}]}
{"compound": "C/C=C/CCC(=O)C[C@@H](O)CCO", "values": [{"measurement": "GI50", "setting": "HT-29", "result": 54, "unit": "µM"}, {"measurement": "GI50", "setting": "A549", "result": 54, "unit": "µM"}, {"measurement": "GI50", "setting": "MDA-MB-231", "result": 54, "unit": "µM"}, {"measurement": "GI50", "setting": "PSN1", "result": 54, "unit": "µM"}]}
{"compound": "C/C=C/C=C/C(=O)CC(CCO)OCC[C@H](O)CC(=O)/C=C/C=C/C", "note": "(some centres undefined)", "values": [{"measurement": "GI50", "setting": "HT-29", "result": 29, "unit": "µM"}, {"measurement": "GI50", "setting": "A549", "result": 29, "unit": "µM"}, {"measurement": "GI50", "setting": "MDA-MB-231", "result": 29, "unit": "µM"}, {"measurement": "GI50", "setting": "PSN1", "result": 29, "unit": "µM"}]}
{"compound": "C/C=C/C=C/C(=O)CC(CCO)OCC[C@H](O)CC(=O)CC/C=C/C", "note": "(some centres undefined)", "values": [{"measurement": "GI50", "setting": "HT-29", "result": 28, "unit": "µM"}, {"measurement": "GI50", "setting": "A549", "result": 28, "unit": "µM"}, {"measurement": "GI50", "setting": "MDA-MB-231", "result": 28, "unit": "µM"}, {"measurement": "GI50", "setting": "PSN1", "result": 28, "unit": "µM"}]}
{"compound": "C/C=C/C=C/C(=O)C[C@@H](O)CCO", "values": [{"measurement": "GI50", "setting": "HT-29", "result": 54, "unit": "µM"}, {"measurement": "GI50", "setting": "A549", "result": 54, "unit": "µM"}, {"measurement": "GI50", "setting": "MDA-MB-231", "result": 54, "unit": "µM"}, {"measurement": "GI50", "setting": "PSN1", "result": 54, "unit": "µM"}]}
